Results on 3 compounds are retold here after ChEMBL document CHEMBL4808195, “Discovery of heterocyclic substituted dihydropyrazoles as potent anticancer agents” (Bioorg Med Chem Lett, 2021).

The subject of one assay is HCT-116. Put plainly: Anticancer activity against human HCT-116 cells assessed as inhibition of cell proliferation. It counts as functional, cell-based.
In assay [1] the test system is HCC1806. As to the kind of experiment: Anticancer activity against human HCC1806 cells assessed as inhibition of cell proliferation at 2 to 10 uM measured after 48 hrs by SRB assay. Type of assay: functional, cell-based. Conditions: dose 2-10 µM. The gist of the method:
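HCC1806 cells were exposed to the compound for 24, 48 and 72 h. Proliferation inhibition rate was read by SRB assay at each time point. Experimental triplicates, shown with SD.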
For orientation: In SRB staining, fixed cells bind dye roughly in proportion to their protein.

Assay [2] relates to HCC1806. Put plainly: Cell cycle arrest in human HCC1806 cells assessed as decrease in cell population at S phase at 2.5 to 5 uM measured after 12 hrs by flowcytometry method. Conditions: dose 2.5-5 µM. Type of assay: functional, cell-based. In a few lines:
(§1)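 HCC1806 cells were treated with the compound for 12 h. Cell-cycle distribution was determined by flow cytometry, and the phase fractions were quantified from experimental duplicates with SD.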

The test system of another assay is A549. As to the kind of experiment: Anticancer activity against human A549 cells assessed as inhibition of cell proliferation. Type of assay: functional, cell-based.
For assay [3], the system named is HCC1806. As to the kind of experiment: Cell cycle arrest in human HCC1806 cells assessed as increase in cell population at G2/M phase at 2.5 to 5 uM measured after 12 hrs by flowcytometry method. Conditions: dose 2.5-5 µM. It counts as functional, cell-based. The gist of the method:
as §1

Assay [4] relates to HCC1806. Put plainly: Cell cycle arrest in human HCC1806 cells assessed as increase in p21 accumulation at 2.5 to 5 uM measured after 12 hrs by western blot assay. Conditions: dose 2.5-5 µM. It counts as functional, cell-based. In a few lines: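 HCC1806 cells were exposed to the compound for 12 h. p21 protein level was detected by immunoblotting, with β-actin as the loading control.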
A general note: Immunoblotting shows a protein as a band on a membrane.

Another assay concerns MDA-MB-231. As to the kind of experiment: Anticancer activity against human MDA-MB-231 cells assessed as inhibition of cell growth at 10 uM measured by SRB method. It counts as functional.
A further assay concerns NCI-H1975. Put plainly: Anticancer activity against human NCI-H1975 cells assessed as inhibition of cell growth at 10 uM measured by SRB method. Type of assay: functional.
In assay [5] the test system is HCC1806. Put plainly: Anticancer activity against human HCC1806 cells assessed as inhibition of cell proliferation. Type of assay: functional, cell-based.
Assay [6] deals with HCC1806. Put plainly: Anticancer activity against human HCC1806 cells assessed as inhibition of cell growth at 10 uM measured by SRB method. Type of assay: functional.
The next assay has as its system HeLa. As to the kind of experiment: Anticancer activity against human HeLa cells assessed as inhibition of cell proliferation. Type of assay: functional, cell-based.
For assay [7], the system named is HCC1806. As to the kind of experiment: Cell cycle arrest in human HCC1806 cells assessed as decrease in cell population at G1 phase at 2.5 to 5 uM measured after 12 hrs by flowcytometry method. It counts as functional, cell-based. Conditions: dose 2.5-5 µM. The gist of the method:
as §1

The source made the active and inactive calls. The rule behind the calls is not given here.

By IC50 is commonly meant the midpoint of a concentration-inhibition curve. The inhibition is how much of the control response was suppressed. With `CN1CCN(c2ccc(C3=NN(S(=O)(=O)c4ccc(C#N)cc4)C(c4ccc(N(C)C)cc4)C3)cc2)CC1` (stereo unspecified), the half-maximal inhibitory concentration (IC50) is 3.6 µM in the assay on HCT-116, 3.6 µM in the assay on A549, 2.99 µM with HCC1806 [5] and 3 µM with HeLa. The outcome in the assay with HCC1806 [1], in the assay on HCC1806 [2], in the assay with HCC1806 [3], with HCC1806 [4] and in the assay on HCC1806 [7] was Active. For the same compound, the inhibition at 10 µM worked out at 99.8% in the assay on MDA-MB-231, 100% in the assay with NCI-H1975 and 99.8% in the assay with HCC1806 [6].
`CN1CCN(c2ccc(C3=NN(S(=O)(=O)c4ccc(Br)cc4)C(c4ccc(N(C)C)cc4)C3)cc2)CC1` (stereo unspecified): the concentration for half-maximal inhibition (IC50) is more than 10 µM with HCT-116, more than 10 µM in the assay on A549, 8.65 µM in the assay with HCC1806 [5] and more than 10 µM in the assay on HeLa. Moreover, the inhibition at 10 µM in the assay with MDA-MB-231 amounted to 23.7%; in the assay on NCI-H1975, 70.8%; with HCC1806 [6], 87.1%.
Consider `CN1CCN(c2ccc(C3=NN(C(=O)c4ccc(C(F)(F)F)cc4)C(c4ccc(N(C)C)cc4)C3)cc2)CC1` (stereo unspecified), for which the half-inhibitory concentration (IC50) was more than 10 µM with HCT-116, more than 10 µM with A549, 5.4 µM in the assay with HCC1806 [5] and more than 100 µM in the assay on HeLa. Moreover, the values for the inhibition at 10 µM in the assay with MDA-MB-231, in the assay with NCI-H1975 and in the assay with HCC1806 [6] were 55.4%, 93.2% and 84.1%, respectively.
